Assays:
Type in all cases: functional, cell-based
HeLa = assay: Cytostatic activity against human HeLa cells assessed as inhibition of proliferation after 72 hrs by Coulter cell counting method
How it was run: (§1)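 (5–7.5) × 10⁴ tumor cells per well were exposed to test compound at 37 °C in humidified CO₂. Incubation ran 48 h for L1210 and 72 h for CEM and HeLa. Cells were then counted in a Coulter counter. IC₅₀ is the concentration that inhibits cell proliferation by 50%.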

CCRF-CEM = assay: Cytostatic activity against human CEM cells assessed as inhibition of proliferation after 72 hrs by Coulter cell counting method; how it was run: as §1
L1210 = assay: Cytostatic activity against mouse L1210 cells assessed as inhibition of proliferation after 48 hrs by Coulter cell counting method; conditions: L1210, 48 h; how it was run: as §1

Compound | IC50 (HeLa) [µM] | IC50 (CCRF-CEM) [µM] | IC50 (L1210) [µM]
Cn1c(=O)c2c(nc(Cl)n2Cc2cn(C[C@@H]3OC(C)(C)O[C@H]3[C@@H](O)P(=O)(OCc3ccccc3)OCc3ccccc3)nn2)n(C)c1=O | > 200 | > 200 | > 200
CC(=O)Nc1ccn(Cc2cn(C[C@H](OCc3ccccc3)[C@H](O)P(=O)(OCc3ccccc3)OCc3ccccc3)nn2)c(=O)n1 | 160 | 82 | 96
Cn1c(=O)c2c(ncn2Cc2cn(C[C@H](OCc3ccccc3)[C@@H](O)P(=O)(OCc3ccccc3)OCc3ccccc3)nn2)n(C)c1=O | 79 | 71 | 71
Cn1c(=O)c2c(ncn2Cc2cn(C[C@H](OCc3ccccc3)[C@H](O)P(=O)(OCc3ccccc3)OCc3ccccc3)nn2)n(C)c1=O | 83 | 72 | 56
Cc1cn(Cc2cn(C[C@H]3OC(C)(C)O[C@H]3[C@@H](O)P(=O)(OCc3ccccc3)OCc3ccccc3)nn2)c(=O)[nH]c1=O | > 200 | > 200 | 122
O=c1ccccn1Cc1cn(C[C@H](OCc2ccccc2)[C@H](O)P(=O)(OCc2ccccc2)OCc2ccccc2)nn1 | 28 | 101 | 76
Cn1cnc2c1c(=O)n(Cc1cn(C[C@H]3OC(C)(C)O[C@H]3[C@@H](O)P(=O)(OCc3ccccc3)OCc3ccccc3)nn1)c(=O)n2C | > 200 | 115 | 86
O=c1ccccn1Cc1cn(C[C@H](OCc2ccccc2)[C@@H](O)P(=O)(OCc2ccccc2)OCc2ccccc2)nn1 | 45 | 90 | 63
CC1(C)O[C@@H]([C@@H](O)P(=O)(OCc2ccccc2)OCc2ccccc2)[C@@H](Cn2cc(Cn3cnc4c(N)ncnc43)nn2)O1 | > 200 | 140 | 98
CC1(C)O[C@@H]([C@@H](O)P(=O)(OCc2ccccc2)OCc2ccccc2)[C@H](Cn2cc(Cn3ccc(=O)[nH]c3=O)nn2)O1 | 118 | > 200 | > 200
Nc1ncnc2c1ncn2Cc1cn(C[C@H](OCc2ccccc2)[C@@H](O)P(=O)(OCc2ccccc2)OCc2ccccc2)nn1 | 81 | 78 | 66
Cn1cnc2c1c(=O)n(Cc1cn(C[C@H](OCc3ccccc3)[C@H](O)P(=O)(OCc3ccccc3)OCc3ccccc3)nn1)c(=O)n2C | 76 | 68 | 58
CC1(C)O[C@@H]([C@@H](O)P(=O)(OCc2ccccc2)OCc2ccccc2)[C@@H](Cn2cc(Cn3ccc(=O)[nH]c3=O)nn2)O1 | > 200 | > 200 | > 200
CC(=O)Nc1ccn(Cc2cn(C[C@H](OCc3ccccc3)[C@@H](O)P(=O)(OCc3ccccc3)OCc3ccccc3)nn2)c(=O)n1 | > 200 | 169 | 153
CC(=O)c1cn(Cc2cn(C[C@H](OCc3ccccc3)[C@H](O)P(=O)(OCc3ccccc3)OCc3ccccc3)nn2)c2ccccc12 | 13 | 16 | 15
Cn1c(=O)c2c(nc(Cl)n2Cc2cn(C[C@H](OCc3ccccc3)[C@H](O)P(=O)(OCc3ccccc3)OCc3ccccc3)nn2)n(C)c1=O | 86 | 25 | 22
O=c1ccn(Cc2cn(C[C@H](OCc3ccccc3)[C@@H](O)P(=O)(OCc3ccccc3)OCc3ccccc3)nn2)c(=O)[nH]1 | > 200 | > 200 | > 200
CC(=O)Nc1ccn(Cc2cn(C[C@@H]3OC(C)(C)O[C@H]3[C@@H](O)P(=O)(OCc3ccccc3)OCc3ccccc3)nn2)c(=O)n1 | > 200 | > 200 | > 200
Cc1cn(Cc2cn(C[C@H](OCc3ccccc3)[C@H](O)P(=O)(OCc3ccccc3)OCc3ccccc3)nn2)c(=O)[nH]c1=O | 64 | 83 | 85
CC1(C)O[C@@H]([C@@H](O)P(=O)(OCc2ccccc2)OCc2ccccc2)[C@H](Cn2cc(Cn3cnc4c(N)ncnc43)nn2)O1 |  | > 200 | > 200

Reference: ChEMBL document CHEMBL3352515, “Design, synthesis, antiviral and cytostatic activity of ω-(1H-1,2,3-triazol-1-yl)(polyhydroxy)alkylphosphonates as acyclic nucleotide analogues” (Bioorg Med Chem, 2014)
